# Test results as given in paper PMC8923172 (Antimicrobial Agents and Chemotherapy, 2022).
# Marks after values point to notes of the source that are not given here. Residues, ends and D or L forms follow the SMILES beside them.
# Assays:
# [1] = Hematology of rats at the end of treatment; assay type: in vivo, Sprague-Dawley rats; conditions: median (IQR)
# [2] = Coagulation in rats at the end of treatment; assay type: in vivo, Sprague-Dawley rats; conditions: median (IQR)
# [3] = Toxicity studies in cynomolgus monkeys: mortality, MTD, NOAEL; assay type: in vivo
# Summary of the method: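 Cynomolgus monkeys were studied in two designs. Non-GLP range-finding: single ascending i.v. doses (0.3-10 mg/kg), then 15 mg/kg daily for 7 days, 1/sex; MTD was based on mortality, clinical observations and body weight. GLP: 0, 5, 10 or 15 mg/kg/day for 10 days by 60-min infusion, with a recovery group. NOAEL drew on clinical signs, clinical pathology and histopathology.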
# [4] = system: LPS-induced ALI; conditions: single subcutaneous injection 25 mg/kg; cited from earlier work
smiles,measurement,setting,value
"CC[C@H](C)[C@@H]1NC(=O)[C@@H]2CSSC[C@H](NC(=O)[C@H](CCCNC(=N)N)NC(=O)[C@@H]3CSSC[C@H](NC1=O)C(=O)N[C@@H]([C@@H](C)O)C(=O)N[C@@H](CCCNC(=N)N)C(=O)NCC(=O)N[C@@H](Cc1ccccc1)C(=O)N3)C(=O)N[C@@H](CC(C)C)C(=O)N[C@H]1CSSC[C@H](NC(=O)[C@H](C(C)C)NC(=O)CNC(=O)[C@H](CCCNC(=N)N)NC(=O)[C@H](CCCNC(=N)N)NC1=O)C(=O)N[C@@H](CCCNC(=N)N)C(=O)N2 [RTD-1, Rhesus theta (θ) defensin-1] (HELM PEPTIDE1{G.F.C.R.C.L.C.R.R.G.V.C.R.C.I.C.T.R}$PEPTIDE1,PEPTIDE1,3:R3-16:R3|PEPTIDE1,PEPTIDE1,5:R3-14:R3|PEPTIDE1,PEPTIDE1,7:R3-12:R3|PEPTIDE1,PEPTIDE1,1:R1-18:R2$$$V2.0)","Basophils, absolute","[1]; female, 5 mg/kg/day",0.02 (0.02) 10^3/mm^3
same,"Eosinophils, absolute","[1]; female, 5 mg/kg/day",0.30 (0.23) 10^3/mm^3
same,HDW,"[1]; female, 5 mg/kg/day",2.37 (0.16) g/dL
same,Hematocrits,"[1]; female, 5 mg/kg/day",40.50 (1.90) %
same,Hemoglobin,"[1]; female, 5 mg/kg/day",13.50 (1.00) g/dL
same,"LUC, absolute","[1]; female, 5 mg/kg/day",0.02 (0.03) 10^3/mm^3
same,"Lymphocytes, absolute","[1]; female, 5 mg/kg/day",4.78 (3.21) 10^3/mm^3
same,MCH,"[1]; female, 5 mg/kg/day",19.10 (1.00) pg
same,MCHC,"[1]; female, 5 mg/kg/day",33.40 (0.40) g/dL
same,MCV,"[1]; female, 5 mg/kg/day",57.90 (2.80) fL
same,"Monocytes, absolute","[1]; female, 5 mg/kg/day",0.17 (0.08) 10^3/mm^3
same,"Neutrophils, absolute","[1]; female, 5 mg/kg/day",1.33 (0.99) 10^3/mm^3
same,Platelets,"[1]; female, 5 mg/kg/day",801.00 (306.00) 10^3/mm^3
same,RBC,"[1]; female, 5 mg/kg/day",6.88 (0.33) 10^6/mm^3
same,RDW,"[1]; female, 5 mg/kg/day",12.70 (0.80) %
same,"Reticulocytes, absolute","[1]; female, 5 mg/kg/day",256.70 (53.50) 10^3/mm^3
same,WBC,"[1]; female, 5 mg/kg/day",6.50 (3.50) 10^3/mm^3
same,"Basophils, absolute","[1]; female, 10 mg/kg/day",0.04 (0.02) 10^3/mm^3
same,"Eosinophils, absolute","[1]; female, 10 mg/kg/day",0.33 (0.14) 10^3/mm^3
same,HDW,"[1]; female, 10 mg/kg/day",2.45 (0.16) g/dL
same,Hematocrits,"[1]; female, 10 mg/kg/day",41.15 (1.83) %
same,Hemoglobin,"[1]; female, 10 mg/kg/day",13.70 (0.38) g/dL
same,"LUC, absolute","[1]; female, 10 mg/kg/day",0.04 (0.03) 10^3/mm^3
same,"Lymphocytes, absolute","[1]; female, 10 mg/kg/day",7.13 (1.76)^c 10^3/mm^3
same,MCH,"[1]; female, 10 mg/kg/day",18.95 (0.45) pg
same,MCHC,"[1]; female, 10 mg/kg/day",33.25 (0.35) g/dL
same,MCV,"[1]; female, 10 mg/kg/day",57.30 (2.43) fL
same,"Monocytes, absolute","[1]; female, 10 mg/kg/day","0.39 (0.13)^c^,^d 10^3/mm^3"
same,"Neutrophils, absolute","[1]; female, 10 mg/kg/day",2.18 (1.30) 10^3/mm^3
same,Platelets,"[1]; female, 10 mg/kg/day",939.00 (314.75) 10^3/mm^3
same,RBC,"[1]; female, 10 mg/kg/day",7.21 (0.40) 10^6/mm^3
same,RDW,"[1]; female, 10 mg/kg/day",12.95 (0.40) %
same,"Reticulocytes, absolute","[1]; female, 10 mg/kg/day",277.25 (42.00) 10^3/mm^3
same,WBC,"[1]; female, 10 mg/kg/day",10.75 (3.68)^c 10^3/mm^3
same,"Basophils, absolute","[1]; female, 20 mg/kg, day 2",0.06 (0.06) 10^3/mm^3
same,"Eosinophils, absolute","[1]; female, 20 mg/kg, day 2","0.13 (0.06)^c^,^e 10^3/mm^3"
same,HDW,"[1]; female, 20 mg/kg, day 2",2.37 (0.32) g/dL
same,Hematocrits,"[1]; female, 20 mg/kg, day 2",46.85 (14.28) %
same,Hemoglobin,"[1]; female, 20 mg/kg, day 2",15.15 (4.58) g/dL
same,"LUC, absolute","[1]; female, 20 mg/kg, day 2",0.05 (0.03) 10^3/mm^3
same,"Lymphocytes, absolute","[1]; female, 20 mg/kg, day 2",5.56 (2.93) 10^3/mm^3
same,MCH,"[1]; female, 20 mg/kg, day 2",19.60 (0.88) pg
same,MCHC,"[1]; female, 20 mg/kg, day 2","32.30 (0.30)^d^,^e g/dL"
same,MCV,"[1]; female, 20 mg/kg, day 2",60.95 (2.18)^e fL
same,"Monocytes, absolute","[1]; female, 20 mg/kg, day 2",0.33 (0.26)^c 10^3/mm^3
same,"Neutrophils, absolute","[1]; female, 20 mg/kg, day 2",2.55 (2.72) 10^3/mm^3
same,Platelets,"[1]; female, 20 mg/kg, day 2",603.50 (524.00)^e 10^3/mm^3
same,RBC,"[1]; female, 20 mg/kg, day 2",7.63 (2.19) 10^6/mm^3
same,RDW,"[1]; female, 20 mg/kg, day 2",12.20 (0.57)^e %
same,"Reticulocytes, absolute","[1]; female, 20 mg/kg, day 2","325.95 (60.38)^c^,^d 10^3/mm^3"
same,WBC,"[1]; female, 20 mg/kg, day 2",8.15 (5.70) 10^3/mm^3
same,"Basophils, absolute","[1]; male, 5 mg/kg/day",0.03 (0.02) 10^3/mm^3
same,"Eosinophils, absolute","[1]; male, 5 mg/kg/day",0.37 (0.10) 10^3/mm^3
same,HDW,"[1]; male, 5 mg/kg/day",2.30 (0.09) g/dL
same,Hematocrits,"[1]; male, 5 mg/kg/day",43.75 (1.73) %
same,Hemoglobin,"[1]; male, 5 mg/kg/day",14.10 (0.98) g/dL
same,"LUC, absolute","[1]; male, 5 mg/kg/day",0.03 (0.02) 10^3/mm^3
same,"Lymphocytes, absolute","[1]; male, 5 mg/kg/day",6.03 (1.81) 10^3/mm^3
same,MCH,"[1]; male, 5 mg/kg/day",19.95 (1.35) pg
same,MCHC,"[1]; male, 5 mg/kg/day",32.10 (0.33) g/dL
same,MCV,"[1]; male, 5 mg/kg/day",61.75 (2.90) fL
same,"Monocytes, absolute","[1]; male, 5 mg/kg/day",0.22 (0.20) 10^3/mm^3
same,"Neutrophils, absolute","[1]; male, 5 mg/kg/day",2.04 (0.96) 10^3/mm^3
same,Platelets,"[1]; male, 5 mg/kg/day","1,052.00 (145.00) 10^3/mm^3"
same,RBC,"[1]; male, 5 mg/kg/day",7.06 (0.23) 10^6/mm^3
same,RDW,"[1]; male, 5 mg/kg/day",13.95 (1.15) %
same,"Reticulocytes, absolute","[1]; male, 5 mg/kg/day",359.65 (38.03) 10^3/mm^3
same,WBC,"[1]; male, 5 mg/kg/day",8.40 (2.53) 10^3/mm^3
same,"Basophils, absolute","[1]; male, 10 mg/kg/day",0.03 (0.02) 10^3/mm^3
same,"Eosinophils, absolute","[1]; male, 10 mg/kg/day",0.31 (0.24) 10^3/mm^3
same,HDW,"[1]; male, 10 mg/kg/day",2.20 (0.20) g/dL
same,Hematocrits,"[1]; male, 10 mg/kg/day",43.65 (1.20) %
same,Hemoglobin,"[1]; male, 10 mg/kg/day",14.20 (0.65) g/dL
same,"LUC, absolute","[1]; male, 10 mg/kg/day",0.03 (0.02) 10^3/mm^3
same,"Lymphocytes, absolute","[1]; male, 10 mg/kg/day",6.69 (2.92) 10^3/mm^3
same,MCH,"[1]; male, 10 mg/kg/day",20.20 (0.55) pg
same,MCHC,"[1]; male, 10 mg/kg/day",32.35 (0.72) g/dL
same,MCV,"[1]; male, 10 mg/kg/day",62.60 (3.05) fL
same,"Monocytes, absolute","[1]; male, 10 mg/kg/day",0.28 (0.10) 10^3/mm^3
same,"Neutrophils, absolute","[1]; male, 10 mg/kg/day",1.85 (0.61) 10^3/mm^3
same,Platelets,"[1]; male, 10 mg/kg/day","1,086.00 (192.25) 10^3/mm^3"
same,RBC,"[1]; male, 10 mg/kg/day",7.06 (0.38) 10^6/mm^3
same,RDW,"[1]; male, 10 mg/kg/day",13.10 (1.13) %
same,"Reticulocytes, absolute","[1]; male, 10 mg/kg/day",314.20 (33.35)^c 10^3/mm^3
same,WBC,"[1]; male, 10 mg/kg/day",10.05 (3.28) 10^3/mm^3
same,"Basophils, absolute","[1]; male, 20 mg/kg, day 2",0.03 (0.03) 10^3/mm^3
same,"Eosinophils, absolute","[1]; male, 20 mg/kg, day 2","0.15 (0.06)^c^,^d^,^e 10^3/mm^3"
same,HDW,"[1]; male, 20 mg/kg, day 2",2.44 (0.25)^e g/dL
same,Hematocrits,"[1]; male, 20 mg/kg, day 2","37.30 (3.70)^d^,^e %"
same,Hemoglobin,"[1]; male, 20 mg/kg, day 2","12.10 (1.00)^d^,^e g/dL"
same,"LUC, absolute","[1]; male, 20 mg/kg, day 2","0.07 (0.05)^c^,^d^,^e 10^3/mm^3"
same,"Lymphocytes, absolute","[1]; male, 20 mg/kg, day 2","4.24 (1.79)^d^,^e 10^3/mm^3"
same,MCH,"[1]; male, 20 mg/kg, day 2",20.00 (0.60) pg
same,MCHC,"[1]; male, 20 mg/kg, day 2",31.80 (0.50) g/dL
same,MCV,"[1]; male, 20 mg/kg, day 2",62.50 (2.10) fL
same,"Monocytes, absolute","[1]; male, 20 mg/kg, day 2","0.93 (0.29)^c^,^d^,^e 10^3/mm^3"
same,"Neutrophils, absolute","[1]; male, 20 mg/kg, day 2","8.40 (3.42)^c^,^d^,^e 10^3/mm^3"
same,Platelets,"[1]; male, 20 mg/kg, day 2","728.00 (86.00)^c^,^d^,^e 10^3/mm^3"
same,RBC,"[1]; male, 20 mg/kg, day 2","6.04 (0.47)^d^,^e 10^6/mm^3"
same,RDW,"[1]; male, 20 mg/kg, day 2",14.30 (1.20) %
same,"Reticulocytes, absolute","[1]; male, 20 mg/kg, day 2",373.30 (106.50)^e 10^3/mm^3
same,WBC,"[1]; male, 20 mg/kg, day 2","13.70 (4.90)^c^,^d 10^3/mm^3"
same,APTT,"[2]; female, 5 mg/kg",10.60 (0.70) s
same,Fibrinogen,"[2]; female, 5 mg/kg",223.00 (80.00) mg/dL
same,PT,"[2]; female, 5 mg/kg",16.30 (1.40) s
same,APTT,"[2]; female, 10 mg/kg",10.85 (2.43) s
same,Fibrinogen,"[2]; female, 10 mg/kg",283.00 (36.50) mg/dL
same,PT,"[2]; female, 10 mg/kg",17.05 (0.60) s
same,APTT,"[2]; female, 20 mg/kg, day 2","29.20 (20.65)^b^,^c^,^d s"
same,Fibrinogen,"[2]; female, 20 mg/kg, day 2",83.00 (151.75)^d mg/dL
same,PT,"[2]; female, 20 mg/kg, day 2","23.45 (9.75)^b^,^c s"
same,APTT,"[2]; male, 5 mg/kg",14.80 (0.98) s
same,Fibrinogen,"[2]; male, 5 mg/kg",262.50 (9.00) mg/dL
same,PT,"[2]; male, 5 mg/kg",15.95 (0.50) s
same,APTT,"[2]; male, 10 mg/kg",14.60 (1.05) s
same,Fibrinogen,"[2]; male, 10 mg/kg",261.00 (54.75) mg/dL
same,PT,"[2]; male, 10 mg/kg",17.50 (1.40) s
same,APTT,"[2]; male, 20 mg/kg, day 2","18.50 (3.13)^b^,^c^,^d s"
same,Fibrinogen,"[2]; male, 20 mg/kg, day 2","98.00 (18.50)^b^,^c^,^d mg/dL"
same,PT,"[2]; male, 20 mg/kg, day 2","21.25 (1.40)^b^,^c s"
same,mortality,"[3]; GLP 10-day repeat-dose TK study, any dose level (5-15 mg/kg/day)",no mortality or unscheduled euthanasia
same,NOAEL,[3]; GLP 10-day repeat-dose i.v.,15 mg/kg/day
same,mean AUC0-∞,[4],"~9,001 ng · h/mL"
